Test results from ChEMBL document CHEMBL5696442, “Discovery of type II inhibitors of TGFβ-activated kinase 1 (TAK1) and mitogen-activated protein kinase kinase kinase kinase 2 (MAP4K2)” (J Med Chem, 2015).
Active and inactive are the calls of the source. The rule behind the calls is not given here.

Assays:
[1] = biological target: Phosphatidylinositol 4,5-bisphosphate 3-kinase catalytic subunit alpha isoform (Homo sapiens) (UniProt P42336); test: Inhibition of PIK3CA ATP labeling site in human Huh-7 cell lysate at 1 uM by KiNativ Profiling analysis relative to control; type: subcellular
[2] = biological target: Microtubule-associated serine/threonine-protein kinase 1 (Homo sapiens) (UniProt Q9Y2H9); test: Inhibition of MAST1 Lys2 labeling site in human Huh-7 cell lysate at 1 uM by KiNativ Profiling analysis relative to control
[3] = biological target: Phosphatidylinositol 3-kinase catalytic subunit type 3 (Homo sapiens) (UniProt Q8NEB9); test: Inhibition of PIK3C3 ATP labeling site in human Huh-7 cells at 1 uM by KiNativ Profiling analysis relative to control; type: cell-based
[4] = biological target: Serine/threonine-protein kinase MARK2 (Homo sapiens) (UniProt Q7KZI7); test: Inhibition of MARK2 Lys2 labeling site harbouring FIVHRDLKAENLLLDADMNIK in human Huh-7 cell lysate at 1 uM by KiNativ Profiling analysis relative to control; type: subcellular
[5] = biological target: Myosin light chain kinase, smooth muscle (Homo sapiens) (UniProt Q15746); test: Inhibition of smMLCK Lys2 labeling site in human Huh-7 cell lysate at 1 uM by KiNativ Profiling analysis relative to control; type: subcellular
[6] = Inhibition of KHS1 Lys2 labeling site harbouring DIKGANILLTDHGDVK in human Huh-7 cell lysate at 1 uM by KiNativ Profiling analysis relative to control; conditions: condition cancer
[7] = Inhibition of p70S6K Lys2 labeling site in human Huh-7 cell lysate at 1 uM by KiNativ Profiling analysis relative to control; conditions: condition cancer
[8] = biological target: T1, Aurora kinase A (Homo sapiens) (UniProt O14965); test: Inhibition of AurA Lys2 labeling site in human Huh-7 cell lysate at 1 uM by KiNativ Profiling analysis relative to control; type: subcellular
T1 sequence (whole entry): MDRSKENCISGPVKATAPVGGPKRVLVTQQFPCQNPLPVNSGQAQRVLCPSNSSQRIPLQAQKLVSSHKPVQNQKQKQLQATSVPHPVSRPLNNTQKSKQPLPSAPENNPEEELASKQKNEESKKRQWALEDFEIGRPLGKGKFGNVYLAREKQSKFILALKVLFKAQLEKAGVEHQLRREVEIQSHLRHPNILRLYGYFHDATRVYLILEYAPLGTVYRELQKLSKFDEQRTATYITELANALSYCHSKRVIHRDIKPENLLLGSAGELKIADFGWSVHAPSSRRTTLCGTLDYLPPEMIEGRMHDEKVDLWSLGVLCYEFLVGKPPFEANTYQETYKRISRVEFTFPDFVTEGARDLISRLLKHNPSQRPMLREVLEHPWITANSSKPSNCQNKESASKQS

[9] = biological target: STE20-like serine/threonine-protein kinase (Homo sapiens) (UniProt Q9H2G2); test: Inhibition of SLK (unknown origin) at 1 uM by Ambit Kinomescan binding assay relative to control
[10] = biological target: Casein kinase I isoform delta (Homo sapiens) (UniProt P48730); test: Inhibition of CK1delta Lys2 labeling site in human A-375 cells at 5 uM by KiNativ Profiling analysis relative to control; type: cell-based
[11] = biological target: T2, Serine/threonine-protein kinase ULK3 (Homo sapiens) (UniProt Q6PHR2); test: Inhibition of ULK3 (unknown origin) at 1 uM by Ambit Kinomescan binding assay relative to control
T2 sequence (whole entry): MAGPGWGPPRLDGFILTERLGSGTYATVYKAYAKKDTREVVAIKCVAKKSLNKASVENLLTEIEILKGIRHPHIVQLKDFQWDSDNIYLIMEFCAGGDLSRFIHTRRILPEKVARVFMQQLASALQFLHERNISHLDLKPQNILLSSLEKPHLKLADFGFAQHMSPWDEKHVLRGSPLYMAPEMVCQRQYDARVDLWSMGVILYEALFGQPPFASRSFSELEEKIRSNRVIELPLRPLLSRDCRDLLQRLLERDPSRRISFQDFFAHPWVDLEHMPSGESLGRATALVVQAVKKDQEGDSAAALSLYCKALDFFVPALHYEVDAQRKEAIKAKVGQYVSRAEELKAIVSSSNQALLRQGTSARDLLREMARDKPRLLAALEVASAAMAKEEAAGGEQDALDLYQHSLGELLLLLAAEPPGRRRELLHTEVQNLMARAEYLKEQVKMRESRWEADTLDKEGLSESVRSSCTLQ

[12] = biological target: Insulin receptor (Homo sapiens) (UniProt P06213); test: Inhibition of INSR (unknown origin) at 10 uM by Ambit Kinomescan binding assay relative to control
[13] = biological target: Rho-associated protein kinase 2 (Homo sapiens) (UniProt O75116); test: Inhibition of ROCK2 (unknown origin) at 10 uM by Ambit Kinomescan binding assay
Outline: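 ATP-site competition binding assay across a panel of more than 420 kinases, with each compound tested at 10 or 1 μM.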

[14] = biological target: T3, Serine/threonine-protein kinase TBK1 (Homo sapiens) (UniProt Q9UHD2); test: Inhibition of TBK1 K2 labeling site in human Huh-7 cells at 1 uM by KiNativ Profiling analysis relative to control; type: cell-based
T3 sequence (whole entry): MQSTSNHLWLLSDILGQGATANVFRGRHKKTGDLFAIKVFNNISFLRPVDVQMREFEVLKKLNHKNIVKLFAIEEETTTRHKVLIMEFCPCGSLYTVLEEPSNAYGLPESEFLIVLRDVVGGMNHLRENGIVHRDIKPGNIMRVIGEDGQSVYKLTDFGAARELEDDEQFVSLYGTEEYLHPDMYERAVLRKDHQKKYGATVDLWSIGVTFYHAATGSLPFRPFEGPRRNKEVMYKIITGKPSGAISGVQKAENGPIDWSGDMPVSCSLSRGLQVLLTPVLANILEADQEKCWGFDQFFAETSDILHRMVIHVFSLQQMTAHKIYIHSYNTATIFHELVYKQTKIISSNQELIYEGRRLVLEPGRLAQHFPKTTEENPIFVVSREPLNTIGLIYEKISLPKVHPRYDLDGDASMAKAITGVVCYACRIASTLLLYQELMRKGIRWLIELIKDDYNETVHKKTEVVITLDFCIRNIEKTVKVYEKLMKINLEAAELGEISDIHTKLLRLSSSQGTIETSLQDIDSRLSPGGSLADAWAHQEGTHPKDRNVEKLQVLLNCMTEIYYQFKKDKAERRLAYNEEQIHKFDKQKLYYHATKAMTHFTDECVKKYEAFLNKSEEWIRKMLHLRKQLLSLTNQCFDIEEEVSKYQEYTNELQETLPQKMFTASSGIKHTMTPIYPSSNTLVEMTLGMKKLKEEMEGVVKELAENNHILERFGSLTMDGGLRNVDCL

[15] = biological target: Rho-associated protein kinase 1 (Homo sapiens) (UniProt Q13464); test: Inhibition of ROCK1 Lys2 labeling site in human A-375 cells at 0.05 uM by KiNativ Profiling analysis relative to control; type: cell-based
[16] = tested on: Epidermal growth factor receptor (Homo sapiens), P00533 [UNDEFINED MUTATION]; test: Inhibition of EGFR L747-E749del/A750P mutant (unknown origin) at 10 uM by Ambit Kinomescan binding assay relative to control

Sequence of Serine/threonine-protein kinase MARK2 (Homo sapiens) (Q7KZI7 whole entry): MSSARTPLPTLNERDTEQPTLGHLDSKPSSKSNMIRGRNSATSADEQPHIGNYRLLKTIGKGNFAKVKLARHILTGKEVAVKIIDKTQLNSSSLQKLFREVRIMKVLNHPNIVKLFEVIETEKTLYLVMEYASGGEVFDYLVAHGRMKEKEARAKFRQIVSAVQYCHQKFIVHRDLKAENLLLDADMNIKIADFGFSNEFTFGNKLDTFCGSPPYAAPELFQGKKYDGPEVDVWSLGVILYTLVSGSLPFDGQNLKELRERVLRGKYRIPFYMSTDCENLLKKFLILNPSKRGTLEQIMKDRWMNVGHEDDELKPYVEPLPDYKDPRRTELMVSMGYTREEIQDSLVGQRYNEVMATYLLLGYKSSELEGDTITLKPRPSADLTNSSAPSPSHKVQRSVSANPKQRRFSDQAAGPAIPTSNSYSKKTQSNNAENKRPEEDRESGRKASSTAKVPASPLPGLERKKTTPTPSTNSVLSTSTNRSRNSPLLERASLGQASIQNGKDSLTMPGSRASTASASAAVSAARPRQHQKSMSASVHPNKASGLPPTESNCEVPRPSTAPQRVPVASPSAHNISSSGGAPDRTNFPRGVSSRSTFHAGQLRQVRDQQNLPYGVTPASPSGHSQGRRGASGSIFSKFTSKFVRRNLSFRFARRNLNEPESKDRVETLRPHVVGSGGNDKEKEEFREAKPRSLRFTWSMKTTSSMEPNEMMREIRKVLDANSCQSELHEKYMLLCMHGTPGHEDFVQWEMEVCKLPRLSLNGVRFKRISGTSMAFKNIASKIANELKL
Sequence of Casein kinase I isoform delta (Homo sapiens) (P48730 whole entry, looked up, canonical isoform): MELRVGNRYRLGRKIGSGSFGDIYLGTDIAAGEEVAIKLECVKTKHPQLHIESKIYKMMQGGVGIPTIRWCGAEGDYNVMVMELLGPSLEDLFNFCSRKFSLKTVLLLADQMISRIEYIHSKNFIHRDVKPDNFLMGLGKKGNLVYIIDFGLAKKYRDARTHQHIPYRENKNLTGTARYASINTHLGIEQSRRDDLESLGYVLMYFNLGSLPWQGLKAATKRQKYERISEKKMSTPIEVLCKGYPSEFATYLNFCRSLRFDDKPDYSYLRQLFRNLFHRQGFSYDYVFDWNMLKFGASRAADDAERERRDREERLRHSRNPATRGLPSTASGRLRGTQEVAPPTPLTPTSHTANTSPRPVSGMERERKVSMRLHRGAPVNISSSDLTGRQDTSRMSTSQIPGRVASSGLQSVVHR
Sequence of STE20-like serine/threonine-protein kinase (Homo sapiens) (Q9H2G2 whole entry, looked up, canonical isoform): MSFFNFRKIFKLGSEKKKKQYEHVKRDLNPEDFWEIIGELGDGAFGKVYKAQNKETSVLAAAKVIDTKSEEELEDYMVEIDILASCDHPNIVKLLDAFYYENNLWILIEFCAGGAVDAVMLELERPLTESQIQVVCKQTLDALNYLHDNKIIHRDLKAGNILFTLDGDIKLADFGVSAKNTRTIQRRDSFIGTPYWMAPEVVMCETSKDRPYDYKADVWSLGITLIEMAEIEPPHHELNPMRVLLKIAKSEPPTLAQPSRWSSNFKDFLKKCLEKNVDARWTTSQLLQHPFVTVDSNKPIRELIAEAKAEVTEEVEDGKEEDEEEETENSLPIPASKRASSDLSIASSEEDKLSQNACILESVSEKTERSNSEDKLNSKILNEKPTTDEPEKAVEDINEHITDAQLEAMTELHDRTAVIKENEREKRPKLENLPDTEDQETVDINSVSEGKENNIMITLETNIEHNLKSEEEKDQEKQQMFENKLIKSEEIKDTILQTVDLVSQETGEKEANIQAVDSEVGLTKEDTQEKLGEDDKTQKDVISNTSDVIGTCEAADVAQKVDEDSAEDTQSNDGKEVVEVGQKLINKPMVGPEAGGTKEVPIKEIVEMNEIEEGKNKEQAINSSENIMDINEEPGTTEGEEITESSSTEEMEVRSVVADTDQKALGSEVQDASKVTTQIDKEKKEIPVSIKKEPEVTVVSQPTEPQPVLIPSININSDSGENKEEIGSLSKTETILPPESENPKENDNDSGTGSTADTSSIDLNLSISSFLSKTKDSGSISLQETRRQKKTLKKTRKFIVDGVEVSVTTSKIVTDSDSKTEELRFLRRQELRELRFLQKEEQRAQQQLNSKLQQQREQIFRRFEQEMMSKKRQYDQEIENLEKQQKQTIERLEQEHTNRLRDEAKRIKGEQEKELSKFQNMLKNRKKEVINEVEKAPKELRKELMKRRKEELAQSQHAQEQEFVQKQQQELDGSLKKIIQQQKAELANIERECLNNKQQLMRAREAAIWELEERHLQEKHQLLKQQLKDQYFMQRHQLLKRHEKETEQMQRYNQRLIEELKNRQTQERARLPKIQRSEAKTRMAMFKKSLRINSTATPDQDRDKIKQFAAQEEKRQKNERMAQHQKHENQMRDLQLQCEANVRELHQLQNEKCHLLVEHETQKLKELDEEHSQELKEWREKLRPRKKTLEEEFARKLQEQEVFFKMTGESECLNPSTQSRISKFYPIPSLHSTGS
Sequence of Phosphatidylinositol 4,5-bisphosphate 3-kinase catalytic subunit alpha isoform (Homo sapiens) (P42336 whole entry, canonical isoform): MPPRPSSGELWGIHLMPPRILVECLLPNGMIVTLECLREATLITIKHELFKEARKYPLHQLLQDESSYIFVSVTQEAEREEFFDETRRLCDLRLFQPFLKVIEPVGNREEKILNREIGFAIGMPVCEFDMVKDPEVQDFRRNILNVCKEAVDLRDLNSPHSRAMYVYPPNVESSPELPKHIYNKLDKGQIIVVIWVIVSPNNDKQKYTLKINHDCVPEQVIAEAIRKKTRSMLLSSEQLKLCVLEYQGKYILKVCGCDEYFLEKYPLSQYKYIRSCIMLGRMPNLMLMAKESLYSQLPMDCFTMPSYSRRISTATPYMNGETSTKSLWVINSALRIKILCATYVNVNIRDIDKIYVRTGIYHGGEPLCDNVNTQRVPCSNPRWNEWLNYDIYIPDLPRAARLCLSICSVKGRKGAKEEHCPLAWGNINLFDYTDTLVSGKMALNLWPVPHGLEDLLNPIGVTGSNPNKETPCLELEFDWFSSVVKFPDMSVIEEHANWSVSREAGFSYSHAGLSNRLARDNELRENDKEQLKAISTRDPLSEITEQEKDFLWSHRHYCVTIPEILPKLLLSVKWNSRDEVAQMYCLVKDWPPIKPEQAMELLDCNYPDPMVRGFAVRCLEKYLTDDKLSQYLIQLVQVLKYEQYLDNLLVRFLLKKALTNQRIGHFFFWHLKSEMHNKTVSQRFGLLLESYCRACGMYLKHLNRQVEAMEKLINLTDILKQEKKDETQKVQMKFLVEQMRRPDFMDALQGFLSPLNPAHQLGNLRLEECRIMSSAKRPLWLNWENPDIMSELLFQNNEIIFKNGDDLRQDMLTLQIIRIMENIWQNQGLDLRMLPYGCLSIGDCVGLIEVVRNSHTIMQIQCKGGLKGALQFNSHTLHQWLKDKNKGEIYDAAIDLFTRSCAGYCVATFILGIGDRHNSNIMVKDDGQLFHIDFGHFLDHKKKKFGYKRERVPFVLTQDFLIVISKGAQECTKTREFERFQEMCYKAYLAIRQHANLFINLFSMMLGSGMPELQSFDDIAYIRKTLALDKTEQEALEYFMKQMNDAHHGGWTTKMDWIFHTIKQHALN
Sequence of Microtubule-associated serine/threonine-protein kinase 1 (Homo sapiens) (Q9Y2H9 whole entry, looked up): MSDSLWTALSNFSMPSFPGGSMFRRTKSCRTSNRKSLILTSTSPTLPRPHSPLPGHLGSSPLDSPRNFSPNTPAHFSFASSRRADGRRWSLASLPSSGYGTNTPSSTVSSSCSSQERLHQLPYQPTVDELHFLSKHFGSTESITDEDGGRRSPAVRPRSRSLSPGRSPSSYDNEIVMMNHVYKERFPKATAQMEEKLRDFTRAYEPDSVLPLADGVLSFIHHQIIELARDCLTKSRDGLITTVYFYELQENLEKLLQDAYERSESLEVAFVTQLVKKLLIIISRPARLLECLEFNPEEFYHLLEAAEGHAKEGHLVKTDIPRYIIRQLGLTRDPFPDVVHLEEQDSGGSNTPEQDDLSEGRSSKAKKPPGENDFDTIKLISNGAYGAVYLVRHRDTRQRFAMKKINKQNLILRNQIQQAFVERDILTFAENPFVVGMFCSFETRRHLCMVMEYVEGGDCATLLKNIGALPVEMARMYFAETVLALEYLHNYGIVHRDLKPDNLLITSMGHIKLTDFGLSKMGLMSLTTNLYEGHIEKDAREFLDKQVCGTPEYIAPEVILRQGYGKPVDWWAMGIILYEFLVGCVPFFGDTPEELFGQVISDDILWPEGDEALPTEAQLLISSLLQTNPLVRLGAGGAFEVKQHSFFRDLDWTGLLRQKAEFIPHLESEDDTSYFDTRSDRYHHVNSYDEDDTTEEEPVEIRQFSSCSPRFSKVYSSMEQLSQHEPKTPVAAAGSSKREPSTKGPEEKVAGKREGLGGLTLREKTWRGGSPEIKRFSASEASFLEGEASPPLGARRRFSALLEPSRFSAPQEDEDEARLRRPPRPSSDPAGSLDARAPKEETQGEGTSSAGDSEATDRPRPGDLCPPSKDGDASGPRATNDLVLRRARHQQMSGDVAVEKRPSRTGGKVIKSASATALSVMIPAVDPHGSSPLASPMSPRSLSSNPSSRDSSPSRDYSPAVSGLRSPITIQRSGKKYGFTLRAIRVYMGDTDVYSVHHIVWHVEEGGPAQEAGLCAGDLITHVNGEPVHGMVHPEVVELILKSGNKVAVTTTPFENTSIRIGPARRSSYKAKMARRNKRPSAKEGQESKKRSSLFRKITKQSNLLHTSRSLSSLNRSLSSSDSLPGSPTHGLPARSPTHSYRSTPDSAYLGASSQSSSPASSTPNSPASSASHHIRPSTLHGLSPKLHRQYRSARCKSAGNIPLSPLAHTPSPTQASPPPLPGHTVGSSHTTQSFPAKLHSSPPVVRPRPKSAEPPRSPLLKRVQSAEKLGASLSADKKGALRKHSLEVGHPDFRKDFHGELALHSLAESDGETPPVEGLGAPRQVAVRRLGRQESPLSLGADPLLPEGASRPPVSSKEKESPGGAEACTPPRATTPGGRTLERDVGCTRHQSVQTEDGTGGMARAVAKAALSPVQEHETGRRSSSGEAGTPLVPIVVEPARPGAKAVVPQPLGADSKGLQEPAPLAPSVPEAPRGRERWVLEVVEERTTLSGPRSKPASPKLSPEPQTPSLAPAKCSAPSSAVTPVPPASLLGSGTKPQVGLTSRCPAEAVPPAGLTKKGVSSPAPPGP

CNc1cc(Oc2cc(C(=O)Nc3cc(N4CCN(C)CC4)cc(C(F)(F)F)c3)ccc2C)ncn1
inhibition [1]: 12.4% | inhibition [2]: 7.2% | inhibition [3]: 8.9% | inhibition [4]: 6% | inhibition [5]: -5.1% | inhibition at 1 µM [6]: 0.5% | inhibition at 1 µM [7]: 4.9% | inhibition [8]: 6.6%

CCN1CCN(Cc2ccc(NC(=O)c3ccc(C)c(/C=C/c4cnc5[nH]ccc5c4OC)c3)cc2C(F)(F)F)CC1
inhibition [9]: 13% | inhibition [10]: 1.4% | inhibition [11]: 55%

CCN1CCN(Cc2ccc(NC(=O)c3ccc(C)c(Oc4ccnc5[nH]ccc45)c3)cc2C(F)(F)F)CC1
inhibition [12]: 30% | inhibition [13]: inactive | inhibition [14]: 17.7% | inhibition [15]: 6% | inhibition [16]: 1.5%
